Here are results for 15 compounds from ChEMBL document CHEMBL1123477, “Phenethyl ester derivative analogues of the C-terminal tetrapeptide of gastrin as potent gastrin antagonists” (J Med Chem, 1986).

Active and inactive are the calls of the source. The rule behind the calls is not given here. Where a SMILES comes first, the peptide text is derived from it. The star is where a group is joined. Boc = CC(C)(C)OC(=O)*

The test system of the first test is Rattus norvegicus. The test can be described thus: Compound was evaluated for the antagonist activity (ED50) against gastrin-induced acid secretion in the anesthetized rat; Inactive. The test is classed as functional, organism-based.
Details: not given
In a few lines: (§1)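 Urethane-anaesthetized rats (ip) with the stomach continuously perfused at 30 °C with propionate-succinate solution. Cumulative pH was recorded over time as the index of acid secretion. Compound in alkaline aqueous solution was given as an iv bolus together with (Leu15)-human gastrin I, usually 80 pmol. H+ output, taken from the stimulated minus basal trace, was expressed as % inhibition relative to gastrin alone.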
The ED50 is the midpoint of the dose-response relation. As to `CC(C)C[C@@H](NC(=O)[C@H](Cc1c[nH]c2ccccc12)NC(=O)OC(C)(C)C)C(=O)N[C@H](CC(=O)OCCc1ccc(F)cc1)C(=O)O`, the ED50 entry was “inactive”.
On the same count and under the same terms, in the case of `CC(C)C[C@H](NC(=O)OC(C)(C)C)C(=O)N[C@@H](CC(=O)O)C(=O)OCCc1ccccc1` it was “inactive”.

Tested on in another test: not listed separately
The test can be described thus: Compound was evaluated for the inhibition of [125 I](Nle12)HG-13 binding to isolated gastric mucosa cells. On the set-up: species or system Oryctolagus cuniculus. Conditions: in the assay text read “(Nle11)” for “(Nle12)”. A digest of the protocol: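 Dispersed rabbit fundic mucosal cells (collagenase/EDTA digestion, mixed population with about 45% parietal cells) were incubated in Hepes-buffered Earle's medium with 0.2% BSA, pH 7.4. Incubation was 30 min at 37 °C with 20 pM mono-iodinated (Nle11)-HG-13 (chloramine T labelling) plus varied peptide concentrations. Nonsaturable binding was defined with 1 × 10^-6 M unlabeled (Nle11)-HG-13.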
In general, IC50 refers to the concentration that inhibits the measured activity by half. Higher therefore signals weaker potency. With `CC(C)C[C@H](NC(=O)[C@@H](Cc1c[nH]c2ccccc12)NC(=O)CCNC(=O)OC(C)(C)C)C(=O)N[C@H](CC(=O)O)C(=O)OCCc1ccccc1`, the IC50 is 0.075 µM.
On the same count and under the same terms, in the case of `CC(C)C[C@H](NC(=O)[C@H](Cc1c[nH]c2ccccc12)NC(=O)OC(C)(C)C)C(=O)N[C@@H](CC(=O)O)C(=O)N[C@@H](Cc1ccccc1)C(N)=O` (Boc-WLDF-NH2) it was 0.5 µM; in that of `CC(C)C[C@H](NC(=O)[C@@H](Cc1c[nH]c2ccccc12)NC(=O)CCNC(=O)OC(C)(C)C)C(=O)N[C@H](CC(=O)O)C(=O)NC(Cc1ccccc1)C(N)=O` (some centres not stated), 0.05 µM; in that of `CC(C)C[C@H](NC(=O)[C@H](Cc1c[nH]c2ccccc12)NC(=O)OC(C)(C)C)C(=O)N[C@@H](CC(=O)O)C(=O)OCCc1ccccc1`, 0.75 µM.

The next test has as its system Rattus norvegicus. The test can be described thus: Compound was evaluated for the antagonist activity (ED50) against gastrin-induced acid secretion in the anesthetized rat. The format is functional.
Details: not given
A digest of the protocol: as §1
The compound `CC(C)C[C@H](NC(=O)[C@H](Cc1c[nH]c2ccccc12)NC(=O)OC(C)(C)C)C(=O)N[C@@H](CC(=O)O)C(=O)OCCc1ccccc1F` came in with an ED50 of 0.1 mg/kg.
Turning to `CC(C)C[C@H](NC(=O)[C@@H](Cc1c[nH]c2ccccc12)NC(=O)CCNC(=O)OC(C)(C)C)C(=O)N[C@H](CC(=O)O)C(=O)OCCc1ccccc1`, the ED50 came out at 0.04 mg/kg.
The same measure, in the same setting: the result for `CC(C)C[C@H](NC[C@H](Cc1c[nH]c2ccccc12)NC(=O)OC(C)(C)C)C(=O)N[C@@H](CC(=O)O)C(=O)OCCc1ccccc1` reads 1 mg/kg; that for `CC(C)C[C@H](NC(=O)[C@H](Cc1c[nH]c2ccccc12)NC(=O)CCNC(=O)OC(C)(C)C)C(=O)N[C@@H](CC(=O)O)C(=O)OCCc1ccc(F)cc1`, 0.02 mg/kg.
Still for that read-out and setting: in the case of `CC(C)C[C@H](NC(=O)[C@H](Cc1c[nH]c2ccccc12)NC(=O)OC(C)(C)C)C(=O)N[C@@H](CC(=O)O)C(=O)OCCc1cccc(C(F)(F)F)c1` it was more than 1 mg/kg; in that of `CC(C)C[C@H](NC(=O)[C@H](Cc1c[nH]c2ccccc12)NC(=O)OC(C)(C)C)C(=O)N[C@@H](CC(=O)O)C(=O)OCCc1ccccc1C(F)(F)F`, 1.5 mg/kg; in that of `CC(C)C[C@H](NC(=O)[C@H](Cc1c[nH]c2ccccc12)NC(=O)OC(C)(C)C)C(=O)N[C@@H](CC(=O)O)C(=O)OCCc1ccc(F)cc1`, 0.08 mg/kg.
The same measure, in the same setting: in the case of `CC(C)C[C@H](NC[C@H](Cc1c[nH]c2ccccc12)NC(=O)OC(C)(C)C)C(=O)N[C@@H](CC(=O)O)C(=O)OCCc1ccc(F)cc1` it was 0.1 mg/kg.
`CC(C)C[C@H](NC(=O)[C@H](Cc1c[nH]c2ccccc12)NC(=O)CCNC(=O)OC(C)(C)C)C(=O)N[C@H](CC(=O)O)C(=O)OCCc1ccccc1`: it took a dose of 0.08 mg/kg to reach the 50% effect level (ED50).
Turning to `CC(C)C[C@H](NC(=O)[C@@H](Cc1c[nH]c2ccccc12)NC(=O)OC(C)(C)C)C(=O)N[C@@H](CC(=O)O)C(=O)OCCc1ccccc1`, the 50% effective dose (ED50) was found to be 0.8 mg/kg.
Compound `CC(C)C[C@H](NC(=O)[C@H](Cc1c[nH]c2ccccc12)NC(=O)OC(C)(C)C)C(=O)N[C@@H](CC(=O)O)C(=O)OCCc1ccccc1` came in with a 50% effective dose (ED50) of 0.1 mg/kg.
